From ChEMBL document CHEMBL4842395, “Design and Synthesis of Oleanolic Acid Trimers to Enhance Inhibition of Influenza Virus Entry” (ACS Med Chem Lett, 2021) come the findings set out here.

Activity calls are given as the source filed them. No cut-off for these calls is given here. Numbered stars: 1 amine (or outer) side, 2 acyl side, 3 side chain; on linkers, the order of the positions; unused ones are H or OH. Bridge positions count the residues as written; N and C are the ends. Square brackets hold non-standard residues; d marks the D form. Peptide text beside a SMILES is read from it. I, II: the chains in the order shown. X1 = O=C(O)C1(OCCCCC(=O)[*:2])C[C@H](O)[C@@H](N[*:1])[C@H]([C@H](O)[C@H](O)CO)O1; X2 = O=C(NCCCCCCN[*:1])c1cc(C(=O)NCCCCCCN[*:2])cc(C(=O)NCCCCCCN[*:3])c1 Some results are limits rather than exact numbers.

Data set [1] concerns Influenza A virus. The data set is described as follows: Antiviral activity against Influenza A virus (A/Hong Kong/4801/2014 (H3N2)) infected in cells assessed as reduction in infected cells. The format is functional, organism-based.
In data set [2] the target is Hemagglutinin (Influenza A virus (A/Puerto Rico/8/1934(H1N1))) (UniProt P03452). As to the kind of experiment: Inhibition of hemagglutinin in compound-pretreated Influenza A virus (A/WSN/1933(H1N1)) infected in chicken RBC assessed as reduction in virus-induced agglutination measured after 25 mins. The data set is classed as cell-based. The following applies: Erythrocyte. In a few lines: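 Hemagglutination inhibition: virus pretreated with compound, then chicken erythrocytes added and incubated a further 25 min at room temperature. Anti-HA antibody served as the positive control.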

The subject of data set [3] is Influenza A virus. As to the kind of experiment: Antiviral activity against Influenza A virus (A/WSN/1933(H1N1)) infected in MDCK cells assessed as s reduction in virus-induced cytopathic effect after 40 hrs incubation by CellTiter-Glo assay. The data set is classed as functional, organism-based. In a few lines:
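CPE-based dose–response in MDCK cells infected with A/WSN/33 (H1N1), using the CellTiter-Glo viability read-out. Medium with 1% DMSO was the negative control and oseltamivir phosphate the positive control. IC50 is the concentration giving 50% inhibition of virus-induced CPE. Means of duplicate samples from three independent experiments.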

The test system of a further data set is Influenza B virus. As to the kind of experiment: Antiviral activity against Influenza B virus (B/Sichuan/531/2018(Victoria)) infected in cells assessed as reduction in infected cells. The format is functional, organism-based.
Data set [4] is described as follows: Selectivity index, ratio of CC50 for MDCK cells to IC50 for antiviral activity against Influenza A virus (A/Hong Kong/4801/2014 (H3N2)). The following applies: dog, read-out: Ratio CC50/IC50. The format is toxicity.
A short description of data set [5]: Cytotoxicity against MDCK cells assessed as reduction in cell viability by CellTiter-Glo assay. The format is cell-based, Canis lupus familiaris. The following applies: dog. In a few lines: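 Viability of normal, uninfected MDCK cells measured by CellTiter-Glo. Medium containing 1% DMSO was the negative control. CC50 is the concentration that reduces viability by 50%.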
For orientation: ATP-based viability assays read luminescence as a measure of living cells.

Data set [6] relates to Influenza A virus. As to the kind of experiment: Antiviral activity against Influenza A virus (A/WSN/1933(H1N1)) infected in MDCK cells assessed as reduction in virus-induced cytopathic effect at 100 uM measured after 40 hrs incubation by inverted microscpic imaging analysis. The data set is classed as functional, organism-based. In a few lines:
(§1)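 MDCK cells infected with influenza A/WSN/33 (H1N1), with compounds at 100 μM. Viral CPE judged by direct microscopic observation. DMSO served as the negative control and oseltamivir phosphate as the positive control. Triplicate experiments, with standard deviations.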

A short description of data set [7]: Selectivity ratio of CC50 for MDCK cells to IC50 for Influenza A virus A/WSN/33(H1N1) infected in MDCK cells. The data set is classed as toxicity, cell-based. The following applies: dog, read-out: Ratio CC50/IC50. Summed up: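 Selectivity index calculated as CC50 (uninfected MDCK cells, CellTiter-Glo) divided by IC50 (inhibition of A/WSN/33 H1N1-induced CPE in MDCK cells).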

Data set [8] relates to Influenza A virus. As to the kind of experiment: Antiviral activity against Influenza A virus (A/WSN/1933(H1N1)) infected in MDCK cells assessed as inhibition of virus-induced cytopathic effect at 100 uM measured after 40 hrs incubation by inverted microscpic imaging analysis. The format is functional. In a few lines: as §1
In general terms: Cytopathic effects are the visible damage that an infection or toxin causes in cultured cells.

A short description of data set [9]: Selectivity index, ratio of CC50 for MDCK cells to IC50 for antiviral activity against Influenza A virus (B/Sichuan/531/2018(Victoria)). Conditions: dog, read-out: Ratio CC50/IC50. The data set is classed as toxicity.
Data set [10] has as its system Influenza A virus. As to the kind of experiment: Antiviral activity against Influenza A virus (A/WSN/1933(H1N1)) infected in MDCK cells assessed as suppression of NP protein expression measured after 2 hrs post infection by Western blot analysis. The format is functional. Summed up: (§2)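 Time-of-addition study in MDCK cells infected with A/WSN/33 (H1N1). Compound was present during one of five windows: 0–10, 0–2, 2–5, 5–8 or 8–10 h, corresponding to entry (0–2 h), replication/translation (2–8 h) and release (8–10 h). M2 and NP protein levels were compared with a DMSO control.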
A general note: In western blotting, separated proteins are transferred to a membrane and probed.

The target of data set [11] is Hemagglutinin (Influenza A virus (A/Puerto Rico/8/1934(H1N1)), UniProt P03452). As to the kind of experiment: Binding affinity to CM5 chip immobilized Influenza A virus (A/Michigan/45/2015) (H1N1)) hemagglutin assessed as dissociation constant by surface plasmon resonance assay.
Data set [12] deals with Influenza A virus. The data set is described as follows: Antiviral activity against Influenza A virus (A/WSN/1933(H1N1)) infected in MDCK cells assessed as suppression of M2 protein expression at early stage of infection measured after 2 hrs post infection by Western blot analysis. The data set is classed as functional. In a few lines: as §2
In the next data set the target is Hemagglutinin (Influenza A virus, UniProt B4URE7). The data set is described as follows: Inhibition of CM5 chip immobilized Influenza A virus (A/Viet Nam/1203/2004(H5N1)) HA by SPR method.

As a reminder, the IC50 is the concentration that gives 50% inhibition. What is called inhibition is the relative decrease from the control value, in per cent. As usually defined, the CC50 is the concentration at which the toxic effect on the cells reaches its halfway point. As usually defined, the Kd is the constant that tells how readily two partners part at equilibrium.

Chain of Hemagglutinin (Influenza A virus (A/Puerto Rico/8/1934(H1N1)), UniProt P03452) (P03452 whole entry): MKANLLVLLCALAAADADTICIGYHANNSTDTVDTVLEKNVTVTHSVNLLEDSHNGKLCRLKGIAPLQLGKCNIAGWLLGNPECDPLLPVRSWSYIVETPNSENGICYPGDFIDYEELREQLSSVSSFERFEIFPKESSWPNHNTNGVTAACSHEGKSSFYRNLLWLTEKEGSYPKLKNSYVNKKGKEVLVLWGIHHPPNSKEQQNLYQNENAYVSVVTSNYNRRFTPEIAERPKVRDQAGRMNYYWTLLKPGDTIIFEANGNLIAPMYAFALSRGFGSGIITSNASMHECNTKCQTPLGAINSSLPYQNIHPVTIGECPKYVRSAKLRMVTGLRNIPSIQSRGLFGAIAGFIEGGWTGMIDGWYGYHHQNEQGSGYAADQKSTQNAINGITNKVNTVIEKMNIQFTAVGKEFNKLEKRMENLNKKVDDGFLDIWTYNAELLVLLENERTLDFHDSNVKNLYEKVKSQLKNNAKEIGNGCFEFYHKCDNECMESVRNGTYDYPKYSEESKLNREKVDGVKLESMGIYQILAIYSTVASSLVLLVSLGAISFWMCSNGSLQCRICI
Chain of Hemagglutinin (Influenza A virus (A/Puerto Rico/8/1934(H1N1))) (P03452 whole entry): as above
Chain of Hemagglutinin (B4URE7 whole entry): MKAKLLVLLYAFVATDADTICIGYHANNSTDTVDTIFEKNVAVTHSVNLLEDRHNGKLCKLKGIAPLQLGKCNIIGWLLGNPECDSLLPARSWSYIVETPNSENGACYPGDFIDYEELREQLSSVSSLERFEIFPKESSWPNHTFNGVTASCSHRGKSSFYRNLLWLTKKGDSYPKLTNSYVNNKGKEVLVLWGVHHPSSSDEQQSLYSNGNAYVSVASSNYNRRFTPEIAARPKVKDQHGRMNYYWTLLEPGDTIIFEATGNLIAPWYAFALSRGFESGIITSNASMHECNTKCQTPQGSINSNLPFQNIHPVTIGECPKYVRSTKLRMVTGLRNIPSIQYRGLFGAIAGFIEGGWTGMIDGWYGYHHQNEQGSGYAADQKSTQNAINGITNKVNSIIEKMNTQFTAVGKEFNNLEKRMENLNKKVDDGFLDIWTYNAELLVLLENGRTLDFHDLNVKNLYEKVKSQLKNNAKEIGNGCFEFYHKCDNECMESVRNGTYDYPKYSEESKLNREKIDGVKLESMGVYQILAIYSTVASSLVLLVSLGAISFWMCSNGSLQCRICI

With `CC1(C)CC[C@]2(C(=O)NCCCc3cn(CC(CO)(Cn4cc(CCCNC(=O)[C@]56CCC(C)(C)C[C@H]5C5=CC[C@@H]7[C@@]8(C)CC[C@H](O)C(C)(C)[C@@H]8CC[C@@]7(C)[C@]5(C)CC6)nn4)Cn4cc(CCCNC(=O)[C@]56CCC(C)(C)C[C@H]5C5=CC[C@@H]7[C@@]8(C)CC[C@H](O)C(C)(C)[C@@H]8CC[C@@]7(C)[C@]5(C)CC6)nn4)nn3)CC[C@]3(C)C(=CC[C@@H]4[C@@]5(C)CC[C@H](O)C(C)(C)[C@@H]5CC[C@]43C)[C@@H]2C1`, the IC50 with Influenza A virus [1] was 1710 nM; in the data set with Influenza A virus [3] it was 310 nM; in the data set on Influenza B virus it was 37600 nM. In addition, the inhibition result in data set [2] was “Active”. In addition, the selectivity ratio was > 58.5 in [4], > 323 in data set [7] and > 2.66 in data set [9]. In addition, in data set [5], the cytotoxic concentration (CC50) was > 100000 nM. The result in the data set on Influenza A virus [6] was Active. In addition, in the data set with Influenza A virus [8], the inhibition at 100 µM was > 80%.
`CC1(C)CC[C@]2(C(=O)NCCCc3cn(Cc4cc(Cn5cc(CCCNC(=O)[C@]67CCC(C)(C)C[C@H]6C6=CC[C@@H]8[C@@]9(C)CC[C@H](O)C(C)(C)[C@@H]9CC[C@@]8(C)[C@]6(C)CC7)nn5)cc(Cn5cc(CCCNC(=O)[C@]67CCC(C)(C)C[C@H]6C6=CC[C@@H]8[C@@]9(C)CC[C@H](O)C(C)(C)[C@@H]9CC[C@@]8(C)[C@]6(C)CC7)nn5)c4)nn3)CC[C@]3(C)C(=CC[C@@H]4[C@@]5(C)CC[C@H](O)C(C)(C)[C@@H]5CC[C@]43C)[C@@H]2C1`: the IC50 with Influenza A virus [1] stood at 2670 nM; with Influenza A virus [3], 380 nM; in the data set on Influenza B virus, 28400 nM. Further, the selectivity ratio in data set [4] is > 37.5; in [7], > 263; in data set [9] it was > 3.53. In addition, the half-maximal cytotoxic concentration (CC50) in data set [5] was > 100000 nM. Further, in the data set on Influenza A virus [8], the inhibition at 100 µM is > 80%.
For `CC1(C)CC[C@]2(C(=O)NCCCCc3cn(Cc4cc(Cn5cc(CCCCNC(=O)[C@]67CCC(C)(C)C[C@H]6C6=CC[C@@H]8[C@@]9(C)CC[C@H](O)C(C)(C)[C@@H]9CC[C@@]8(C)[C@]6(C)CC7)nn5)cc(Cn5cc(CCCCNC(=O)[C@]67CCC(C)(C)C[C@H]6C6=CC[C@@H]8[C@@]9(C)CC[C@H](O)C(C)(C)[C@@H]9CC[C@@]8(C)[C@]6(C)CC7)nn5)c4)nn3)CC[C@]3(C)C(=CC[C@@H]4[C@@]5(C)CC[C@H](O)C(C)(C)[C@@H]5CC[C@]43C)[C@@H]2C1`, the IC50 stood at 4580 nM with Influenza A virus [1], 230 nM in the data set with Influenza A virus [3] and 1870 nM in the data set on Influenza B virus. The “inhibition (INH)” value in the data set on Influenza A virus [10] and with Influenza A virus [12] was >90% each time. The figures for the selectivity ratio in data set [4], in [7] and in data set [9] were > 21.8, > 435 and > 53.5, respectively. Besides, the CC50 in data set [5] is > 100000 nM. Moreover, in data set [11], the Kd is 2630 nM. Also, the inhibition at 100 µM in the data set on Influenza A virus [8] is > 80%.
Take `CC(=O)N[C@H]1[C@H]([C@H](O)[C@H](O)CO)OC(OCCCCC(=O)NCC(=O)N[C@@H](CO)C(=O)NCC(=O)N[C@@H](CO)C(=O)N[C@@H](C)C(=O)N[C@@H](CO)C(=O)NCC(=O)N[C@@H](CO)C(=O)NCC(=O)NCCCCCCNC(=O)c2cc(C(=O)NCCCCCCNC(=O)CNC(=O)[C@H](CO)NC(=O)CNC(=O)[C@H](CO)NC(=O)[C@H](C)NC(=O)[C@H](CO)NC(=O)CNC(=O)[C@H](CO)NC(=O)CNC(=O)CCCCOC3(C(=O)O)C[C@H](O)[C@@H](NC(C)=O)[C@H]([C@H](O)[C@H](O)CO)O3)cc(C(=O)NCCCCCCNC(=O)CNC(=O)[C@H](CO)NC(=O)CNC(=O)[C@H](CO)NC(=O)[C@H](C)NC(=O)[C@H](CO)NC(=O)CNC(=O)[C@H](CO)NC(=O)CNC(=O)CCCCOC3(C(=O)O)C[C@H](O)[C@@H](NC(C)=O)[C@H]([C@H](O)[C@H](O)CO)O3)c2)(C(=O)O)C[C@@H]1O` (stereo not given in full) (I: Ac-[X1]GSGSASGSG / II: Ac-[X1]GSGSASGSG / III: Ac-[X1]GSGSASGSG; linker I:C-II:C-III:C via X2): the Kd on Hemagglutinin was 446 nM.
